Source: PubChem BioAssay
CSN deneddyl inh: inhibitors of human CSN-mediated cullin deneddylation; Purified CSN, SCF-Nedd8-OG deneddylation, fluorescence polarization; AID 651999; inhibition, % at 12.5 µM; Q92905; 0.38% of 360,000 active;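 active = pattern-corrected inhibition above about 35%, with an unprinted fluorescence ratio check between 0.5 and 1.5, limit read from the data, passing the limit was not always enough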
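Test system: purified human Csn5 enzyme expressed in HEK293T cells. Amount: 0.24 nM enzyme. Reagent: SCFSkp2-Nedd8OG substrate at 10 nM final. Schedule: 90 min incubation of compound, enzyme and substrate at room temperature. Detection: fluorescence polarization. Read-out: % inhibition of substrate cleavage by Csn5.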
HNF4A DNA FP: change in binding of human HNF4 alpha to DNA | HNF4a-FITC DNA binding, fluorescence polarization, 1 h | activity change, % at 10 µM | 0.3% of 360,000 active; in the data active = activity change above about 30%, passing the limit was not always enough
Target sequence (P41235 whole entry, looked up): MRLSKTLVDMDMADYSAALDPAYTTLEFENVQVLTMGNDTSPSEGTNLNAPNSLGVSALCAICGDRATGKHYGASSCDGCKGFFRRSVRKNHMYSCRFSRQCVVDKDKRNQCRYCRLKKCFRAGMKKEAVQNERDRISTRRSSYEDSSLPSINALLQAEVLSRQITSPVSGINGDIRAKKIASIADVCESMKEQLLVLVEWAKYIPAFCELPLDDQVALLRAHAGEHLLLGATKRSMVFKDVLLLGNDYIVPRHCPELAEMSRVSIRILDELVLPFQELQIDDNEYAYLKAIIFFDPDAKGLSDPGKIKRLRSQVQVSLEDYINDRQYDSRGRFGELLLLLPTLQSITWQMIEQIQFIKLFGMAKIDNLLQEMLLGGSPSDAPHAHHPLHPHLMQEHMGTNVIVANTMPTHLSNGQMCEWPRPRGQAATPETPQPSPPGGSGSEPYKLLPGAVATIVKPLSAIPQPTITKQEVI
TPT1 inhibitor: C. albicans TPT1 enzyme inhibition | inhibition, % at 5 µM | 0.81% of 300,000 active | AID 1962 | recombinant caTPT1, FP RNA substrate dephosphorylation;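 active = inhibition above the mean of all tested compounds plus 3 SD, set per screening campaign, cut at about 24% in these data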
Rev-erbA mod: Rev-erb alpha (human) modulation; Rev-erbα–FITC-DNA binding, fluorescence polarization, 90 min; activity, % at 10 µM; 0.79% of 370,000 active; P20393;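 active = activity above about 14%, limit read from the data; passing the limit was not always enough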
Rev-erbA confirm: Rev-erb alpha (human) modulation, hit confirmation | shares compounds with Rev-erbA mod | Rev-erb alpha FITC-DNA binding, fluorescence polarization, 90 min | activation, % at 25 µM | 61% of 3,000 active | AID 1259319;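 active = activation at or above a set limit, or at least 3 SD above the negative control mean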
RORg counter: RORgamma DNA-binding activity, dose-response counter-screen; 8% of 910 active; IC50, µM; shares compounds with Rev-erbA mod; AID 1259320; purified RORgamma protein-FITC-DNA binding, fluorescence polarization;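 active = Compounds whose fitted half-maximal concentration for disrupting protein-DNA binding is below 10 micromolar; the record names Rev-erb in its text, so the target is in doubt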
Large screens that a line does not name were inactive (follow-up assays come after a bar, where shown); ! = not confirmed by another sample. Shown are actives, neighbours in structure and some others; about 1.7% of the full set was active somewhere.

CN1CCS/C1=C\C=C1/SC(=S)N(CC(=O)O)C1=O	Rev-erbA mod 292.6 (no result: TPT1 inhibitor) | Rev-erbA confirm 172.8 | RORg counter inactive
COC(=O)c1sc(NC(=S)NC(=O)c2ccccc2F)nc1C	Rev-erbA mod 43.2 | Rev-erbA confirm inactive
C/C(=N\NC(=O)c1c(C)nc2ccccn12)c1ccccc1F	none
COc1ccc(-c2nc(NC(=O)c3ccc(OCC(=O)N4CCOCC4)c(OC)c3)sc2C)cc1	none
O=C(CSc1nnc(-c2ccccc2)n1-c1ccc(Cl)cc1)Nc1cccc2ccccc12	none (no result: CSN deneddyl inh, HNF4A DNA FP, TPT1 inhibitor)
CN(C)Cc1c(O)ccc2cc(-c3nc4ccccc4n3C)c(=O)oc12	none
CCOC(=O)c1c(-c2ccc(C)s2)csc1NC(=O)c1cccs1	Rev-erbA mod 49.5 | Rev-erbA confirm 24.6
CCC(=O)c1ccc(OCC(=O)Nc2ccccc2C(=O)NC2CC2)cc1	Rev-erbA mod 22 (no result: TPT1 inhibitor) | Rev-erbA confirm 96 | RORg counter inactive
O=c1[nH]c(CSc2ncnc3sc(-c4ccccc4)cc23)nc2ccccc12	Rev-erbA mod 39 | Rev-erbA confirm inactive
COc1ccc(Cl)cc1NC(=O)c1[nH]c(C)c(C(C)=O)c1C	Rev-erbA mod 31 | Rev-erbA confirm 35 | RORg counter inactive
COc1cc(NC(=O)C2CCCN(S(=O)(=O)c3ccc(C)c(C)c3)C2)cc(OC)c1 (centres undefined)	none (no result: CSN deneddyl inh, HNF4A DNA FP, TPT1 inhibitor)
COC(=O)c1sc2nc(SCc3ccccc3C)n(N)c(=O)c2c1C	Rev-erbA mod 107 | Rev-erbA confirm inactive
CC1(C)CC(=O)c2cnc(N3CCc4ccccc43)nc2C1	none
CCOC(=O)c1c(C)nc2sc3c(=O)n(-c4ccc(OC)cc4)cnc3c2c1-c1ccc(OC)cc1	Rev-erbA mod 35 | Rev-erbA confirm inactive
O=[N+]([O-])c1ccc(Cl)c(-c2ccc(/C=N/n3cnnc3)o2)c1	none
CCC(=O)c1cn(CC(=O)Nc2cccc(C)c2)c2ccccc12	Rev-erbA mod 52.1 | Rev-erbA confirm 45.1 | RORg counter inactive
COc1ccc2c3c([nH]c2c1)[C@H]1C[C@H]2[C@H](C[C@@H](O)[C@H](OC)[C@H]2C(=O)O)CN1CC3	none
CCSc1nnc(NC(=O)CSc2sc3c(O)cc(=O)[nH]c3c2C#N)s1	none
CC(=NNc1ccc([N+](=O)[O-])cn1)c1ccc(N)cc1	none (no result: TPT1 inhibitor)
CCOC(=O)c1sc(NC(=O)c2ccccc2OC)nc1C	Rev-erbA mod 40.5 | Rev-erbA confirm 23.2
Cn1nccc1C(=O)Nc1sc2c(c1C#N)CCCC2	none
COC(=O)c1cc2cc(Cl)ccc2nc1SC	Rev-erbA mod 98 | Rev-erbA confirm 53 | RORg counter inactive
Cc1cc(N(C)C)cc(C)c1N=Nc1cc[n+]([O-])cc1	Rev-erbA mod 27 (no result: TPT1 inhibitor) | Rev-erbA confirm 24
O=C1c2ccccc2C(c2nnnn2Cc2ccccc2)N1CCc1c[nH]c2ccccc12 (centres undefined)	Rev-erbA mod 20 (no result: TPT1 inhibitor) | Rev-erbA confirm inactive
CSc1sc(-c2nnc(SCC(=O)Nc3ccc(Cl)cc3)n2C)c2c1C=CCC2	Rev-erbA mod 33 | Rev-erbA confirm inactive
Cc1cc2oc(=O)cc(COC(=O)c3n[nH]c4ccccc34)c2cc1C	Rev-erbA mod 23 | Rev-erbA confirm inactive
O=C(Nc1ccc(F)cc1)c1cc(S(=O)(=O)Nc2ccc(F)cc2)cs1	none
O=[N+]([O-])c1ccc(OC2OCC(O)C(O)C2O)cc1 (centres undefined)	none (no result: CSN deneddyl inh, HNF4A DNA FP, TPT1 inhibitor)
CN1CCc2c(sc(NC(=O)c3ccco3)c2C(N)=O)C1	none
O=C(Nc1ccc(F)cc1)c1oc2ccccc2c1NC(=O)C1CCCC1	Rev-erbA mod 26 | Rev-erbA confirm inactive
Cc1csc2ncc(C(=O)Nc3ccc4c(c3)OCCO4)c(=O)n12	Rev-erbA mod 28 | Rev-erbA confirm 14
COc1ccc(/C=C2\SC(=S)N(CC(=O)N3CCN(C)CC3)C2=O)cc1	none
Cc1ccccc1OCC(=O)Nc1sc(C(=O)Nc2cccc(C)c2C)c(C)c1C#N	Rev-erbA mod 54 | Rev-erbA confirm 23
O=C(Cc1ccccc1)Nc1nc(=O)c2ccccc2s1	Rev-erbA mod 32 | Rev-erbA confirm 18
CC(=O)OCC1OC(n2c(-c3ccc(Cl)cc3)ccc(C#N)c2=S)C(OC(C)=O)C(OC(C)=O)C1OC(C)=O (centres undefined)	Rev-erbA mod 55 (no result: TPT1 inhibitor) | Rev-erbA confirm 41 | RORg counter inactive
COc1ccc(C(=O)NNC(=O)C(Cc2ccc(O)cc2)NC(=O)c2ccccc2NC(=O)c2ccc(OC)cc2)cc1 (centres undefined)	Rev-erbA mod 44.9 | Rev-erbA confirm 35.9 | RORg counter inactive
Cc1cccc(Nc2nn3c(=O)c4ccccc4nc3s2)c1	HNF4A DNA FP 75, Rev-erbA mod 299 | Rev-erbA confirm 289 | RORg counter inactive
CCOC(=O)c1ccc(Nc2cc(C)nc(-c3ccccc3O)n2)cc1	Rev-erbA mod 38.0 | Rev-erbA confirm inactive
COc1ccc(C)cc1NC(=O)c1sc2ncn(CC(=O)N3CCCCC3)c(=O)c2c1C	Rev-erbA mod 29 | Rev-erbA confirm 24
C=CCN1C(C(=O)OC)CN(Cc2cn(CCC3OCCO3)nn2)CCS1(=O)=O (centres undefined)	none (no result: CSN deneddyl inh, HNF4A DNA FP, TPT1 inhibitor)
O=C(NCc1ccco1)c1cnc2sccn2c1=O	none
COc1ccc(C(=O)Nc2ccccc2NC(=O)c2ccc(OC)cc2)cc1	none
COC(=O)c1cc(Cl)c(NC(=O)c2cc3ccccc3o2)cc1OC	Rev-erbA mod 28.2 | Rev-erbA confirm inactive
CCOc1ccc(N2C(=O)C3C(c4ccccc4)=NN(c4ccccc4)C3C2=O)cc1 (centres undefined)	none
COc1cc(SC)ccc1C(=O)Nc1ccc(S(=O)(=O)N2CCCC2)cc1	Rev-erbA mod 57 | Rev-erbA confirm 30
CN(C)/C=C1\C=C2C(=O)c3ccccc3N2C1=O	Rev-erbA mod 340 | Rev-erbA confirm 229 | RORg counter 1.1
Cc1ccc(-c2c(C(=O)NCC(C)C)oc(=O)c3ccccc23)cc1	none (no result: CSN deneddyl inh, HNF4A DNA FP, TPT1 inhibitor)
O=[N+]([O-])c1ccc(O)c(-c2cc(C(F)(F)F)nc(-c3ccccc3)n2)c1	Rev-erbA mod 133.2 | Rev-erbA confirm 159.3 | RORg counter 7.96
C=CCN1[C@@H](CC(C)C)COc2cc(N3CCSCC3)ccc2S1(=O)=O	none (no result: CSN deneddyl inh, HNF4A DNA FP, TPT1 inhibitor)
CCCCCCCCN1C(=O)[C@@H](CC(=O)NCc2cccc(C(F)(F)F)c2)C[C@@]2(C(=O)OC)C1=C[C@H](COCc1ccccc1)O[C@@H]2C	none (no result: CSN deneddyl inh, HNF4A DNA FP, TPT1 inhibitor)
CCCCCCCCN1C(=O)N(Cc2ccc(OC)cc2)S(=O)(=O)c2ccc(F)cc21	none (no result: CSN deneddyl inh, HNF4A DNA FP, TPT1 inhibitor)
CCOC(=O)C1=C(C(=O)OCC)C2N(Cc3ccc(C#N)cc3)c3ccccc3[C@@]23C[C@@H](C(=O)OC)N(S(=O)(=O)c2ccccc2)C3=N1 (some centres undefined)	none (no result: CSN deneddyl inh, HNF4A DNA FP, TPT1 inhibitor)
O=C(Nc1cc(-c2nc3ccccc3s2)ccc1Cl)c1ccc2c(c1)OCO2	Rev-erbA mod 28 | Rev-erbA confirm inactive
CCOc1ccccc1NC(=O)Cn1cnc2c(nnn2-c2cccc(OC)c2)c1=O	none
